SMILES strings stand for the structures. Activity calls are given as the source filed them. The calls are words filed in the database; no cut-off is given here.

Series [1] relates to Hydroxyapatite. As to the kind of experiment: Binding affinity to bone mineral hydroxyapatite after 30 mins by RP-HPLC analysis. The procedure, abridged:
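Each compound (10 mL, 0.1 mmol/L in water) stirred vigorously with 20, 40 or 80 mg hydroxyapatite for 30 min. Then analysed by HPLC on C18 with methanol/0.1% H3PO4 90:10 (pH 2.3), 25 °C, 1.0 mL/min, 254 nm detection. n = 3.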

A short description of series [2]: Prodrug conversion at pH 1.2 assessed as hydrolysis up to 24 hrs by HPLC analysis. The class given is physicochemical. The conditions noted are these: buffer, pH 1.2, 24 h. Summed up: (§1)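 Prodrugs held at 37 °C for up to 24 h in phosphate-buffered saline adjusted to pH 1.2 or pH 7.4. Samples taken at set intervals. Released parent drugs quantified by C18 HPLC with methanol/0.1% H3PO4 90:10 (pH 2.3), 25 °C, 1.0 mL/min, 254 nm. Run in triplicate.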

A short description of series [3]: Prodrug conversion at pH 7.4 assessed as hydrolysis up to 24 hrs by HPLC analysis. The class given is physicochemical. The conditions noted are these: buffer, pH 7.4, 24 h. The procedure, abridged: as §1
In series [4] the test system is Mus musculus. Description: Antiinflammatory activity in Kunming mouse assessed as inhibition of xylene-induced auricle tumefaction at 0.2 mmol/kg, po qd administered prior to challenge for 5 days measured 30 mins post challenge. The format is functional. Summed up: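 Male Kunming mice (18-22 g), ten per group, dosed once daily for 5 days at 0.2 mmol/kg; controls got 0.9% NaCl. A 7 mm filter soaked in xylene was held on the right ear for 30 s, 1 h after the last dose. Mice were killed 30 min later and 7 mm ear punches taken. Inhibition = (1 − a/b)×100%, from tumefaction degree of control and test groups.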

In series [5] the test system is Mus musculus. Description: Ulcerogenic activity in Kunming mouse assessed as ulcer index at 1 mmol/kg, po measured after 4 hrs. The format is toxicity, organism-based. As to conditions: in vivo. Summed up:
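Kunming mice of either sex (18-22 g), ten per group, fasted from food and water for 24 h. Then given 1.0 mmol/kg orally as a suspension in 1% methylcellulose. Killed at 4 h; stomachs fixed 30 min in 10% formaldehyde, opened along the greater curvature and ulcers measured under a magnifier. Ulcer index = summed lesion length (mm) per stomach averaged over 10 animals.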

The nature of series [6]: Tmax in Sprague-Dawley rat at 10 mg/kg, po. The format is ADME, organism-based. Also on record: dose 10 mg/kg, route oral. As to conditions: in vivo. The procedure, abridged:
(§2)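 SD rats of either sex (200 ± 20 g), six per group, dosed by gastric intubation after recovery from anesthesia. Arterial blood (~0.5 mL) drawn predose and at 0.17, 0.33, 0.5, 0.75, 1, 1.5, 2, 2.5, 3, 4, 5, 7 and 9 h. Plasma separated at once by centrifugation. Rhein in plasma measured by HPLC with diode-array detection.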

The nature of series [7]: MRT (0 to 9 hrs) in Sprague-Dawley rat at 10 mg/kg, po. Also on record: dose 10 mg/kg, route oral. The format is ADME, organism-based. As to conditions: in vivo. Summed up: as §2
Series [8] is described as follows: Half life in Sprague-Dawley rat at 10 mg/kg, po. The format is ADME, organism-based. Also on record: dose 10 mg/kg, route oral. The conditions noted are these: in vivo. Summed up:
as §2

Series [9] can be described thus: Cmax in Sprague-Dawley rat at 10 mg/kg, po. The format is ADME, organism-based. Also on record: dose 10 mg/kg, route oral. As to conditions: in vivo. The procedure, abridged:
as §2

A short description of series [10]: MRT (0 to infinity) in Sprague-Dawley rat at 10 mg/kg, po. As to conditions: in vivo. Also on record: dose 10 mg/kg, route oral. The format is ADME, organism-based. The procedure, abridged: as §2
Series [11] can be described thus: AUC (0 to 9 hrs) in Sprague-Dawley rat at 10 mg/kg, po. The format is ADME, organism-based. Also on record: time < 9 hr, dose 10 mg/kg, route oral. As to conditions: plasma. Summed up:
as §2

Series [12] is described as follows: AUC (0 to infinity) in Sprague-Dawley rat at 10 mg/kg, po. The format is ADME, organism-based. Details: time infinity, dose 10 mg/kg, route oral. The conditions noted are these: plasma. Summed up: as §2

Take `CC(=O)Oc1ccccc1C(=O)OCCOC(=O)c1cc(O)c2c(c1)C(=O)c1cccc(O)c1C2=O`: the result in [1] was Active. Moreover, the Drug metabolism entry in series [2] and in [3] was “Active” in each case. Besides, in [4], the inhibition in vivo at 200 µmol/kg came out at 19.6%.
As for `CC(=O)Oc1cccc2c1C(=O)c1c(OC(C)=O)cc(C(=O)OCCOCCOCCO)cc1C2=O`, the result in [1] was Active. In addition, the Drug metabolism result in [2] and in [3] was “Active” each time. Moreover, in [4], the inhibition in vivo at 200 µmol/kg came to 19.5%.
`CC(=O)Oc1cccc2c1C(=O)c1c(OC(C)=O)cc(C(=O)OCCO)cc1C2=O`: the outcome in series [1] was Active. The Drug metabolism result in [2] and in series [3] was “Active” each time. The inhibition in vivo at 200 µmol/kg in series [4] came to 16%.
Turning to `CC(=O)Oc1cccc2c1C(=O)c1c(OC(C)=O)cc(C(=O)O)cc1C2=O` [DIACEREIN], the outcome in series [1] was Active. In addition, in series [4], the inhibition in vivo at 200 µmol/kg was 29.2%.
Regarding `CC(=O)Oc1cccc2c1C(=O)c1c(OC(C)=O)cc(C(=O)OCCOC(=O)Cc3ccccc3Nc3c(Cl)cccc3Cl)cc1C2=O`, the result in series [1] was Active. Also, the Drug metabolism entry in [2] and in series [3] was “Active” each time. Also, the inhibition in vivo at 200 µmol/kg in series [4] is 44%.
With `CC(C)Cc1ccc(C(C)C(=O)O)cc1` (stereo not given) [IBUPROFEN], in [1], the outcome was inactive. Also, the UI in series [5] is recorded as 8.3. In addition, the Drug metabolism result in series [3] was “Active”. Besides, the inhibition in vivo at 200 µmol/kg in series [4] is 32%.
In the case of `CC(=O)Oc1cccc2c1C(=O)c1c(OC(C)=O)cc(C(=O)OCCOCCOC(=O)C(C)c3ccc(CC(C)C)cc3)cc1C2=O` (stereo not given), the result in series [1] was Active. The Drug metabolism entry in series [2] and in [3] was “Active” each time. For the same compound, the inhibition in vivo at 200 µmol/kg in series [4] amounted to 33%.
`O=C(OCCO)c1cc(O)c2c(c1)C(=O)c1cccc(O)c1C2=O`: in series [1], the outcome was Active. Besides, the Drug metabolism entry in series [2] and in [3] was “Active” each time. Moreover, in series [4], the inhibition in vivo at 200 µmol/kg came out at 13.9%.
Regarding `O=C(OCCOCCOCCO)c1cc(O)c2c(c1)C(=O)c1cccc(O)c1C2=O`, the result in series [1] was Active. The Drug metabolism result in [2] and in series [3] was “Active” each time. For the same compound, the inhibition in vivo at 200 µmol/kg in [4] was determined as 17.4%.
Take `O=C(Cc1ccccc1Nc1c(Cl)cccc1Cl)OCCOC(=O)c1cc(O)c2c(c1)C(=O)c1cccc(O)c1C2=O`: the result in series [1] was Active. Also, the Drug metabolism result in [2] and in [3] was “Active” each time. For the same compound, the inhibition in vivo at 200 µmol/kg in series [4] amounted to 43.9%.
`COc1ccc2cc(C(C)C(=O)OCCOC(=O)c3cc(O)c4c(c3)C(=O)c3cccc(O)c3C4=O)ccc2c1` (stereo not given): in [1], the outcome was Active. In series [5], the UI is recorded as 5.8. Besides, the Tmax in series [6] turned out to be 1.75 h. The compound further came in with an MRT last in series [7] of 3.46 h. For the same compound, in series [8], the half-life was 2.19 h. Further, the Drug metabolism result in series [2] and in series [3] was “Active” each time. The compound further had a Cmax in series [9] of 1.09 µg/mL. Also, the MRT inf in series [10] amounted to 4.23 h. In [11], the AUC(0-t) at 9 h was 4.42 µg·h/mL. In addition, the inhibition in vivo at 200 µmol/kg in [4] was 23.9%. This compound also yielded an AUC(0-inf) in series [12] of 4.86 µg·h/mL.

Source of the values: ChEMBL document CHEMBL2062385, “Bone-targeting glycol and NSAIDS ester prodrugs of rhein: synthesis, hydroxyapatite affinity, stability, anti-inflammatory, ulcerogenicity index and pharmacokinetics studies” (Eur J Med Chem, 2012).
